Like-named read-outs stand apart in the source and are kept apart here. Values belong to the compound of their own block, whether it stands above or below them.
Key:
PKM2 [1] = conditions: read-out: dissociation constant with PKM2; cited from earlier work
[2] = test system: glycolytic pathway (HeLa cell lysate); assay: Cell-free glycolysis assay using HeLa cell lysate; format: biochemical, Human
PKM2 [3] = conditions: activator of PKM2; cited from earlier work
[4] = test system: glycolytic pathway in HeLa cells; assay: Cellular glycolysis in treated HeLa cells; format: cell-based, Human
In short: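 HeLa cells in RPMI-1640 (10% FBS, 37 °C, 5% CO2), with or without an added 5 mM serine for 5 h. In a second arm, cells were serine-deprived overnight and then given fresh medium with or without serine for 5 h. Read-outs: medium glucose and lactate, and HClO4-extracted intracellular glycolytic intermediates, from which Qs and ΔGs were calculated. A cell-free HeLa-lysate glycolysis system was also run with or without 5 mM serine.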

cell lysate PK (MGC80-3) = cell lysate PK (MGC80-3) (Homo sapiens, UniProt P14618); assay: PK activity assay, MGC80-3 cell lysate; format: biochemical; conditions: MGC80-3 lysate; with AIM
cell lysate PK (A549) = cell lysate PK (A549) (Homo sapiens, UniProt P14618); assay: PK activity assay, A549 cell lysate; format: biochemical
cell lysate PK (HeLa) = cell lysate PK (HeLa) (Homo sapiens, UniProt P14618); assay: PK activity assay, HeLa cell lysate; format: biochemical
cell lysate PK (RKO) = cell lysate PK (RKO) (Homo sapiens, UniProt P14618); assay: PK activity assay, RKO cell lysate; format: biochemical
[5] = target: cell lysate PK (SK-HEP-1) (Homo sapiens, UniProt P14618); assay: PK activity assay, SK-HEP-1 cell lysate; format: biochemical; conditions: read-out: AC50FBP; SK-HEP-1 lysate; Control (without AIM)
cell lysate PK = format: biochemical, Human; conditions: regulators at cellular concentrations; Fig. 5A
In short: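 Lysates of control and PKM2 knockdown or knockout cells were assayed for PK by the coupled LDH/NADH method at 340 nm, 37 °C, pH 7.4. PEP was set at each line's measured cellular concentration, for example 0.07 mM for control HeLa and 0.21 mM for siPKM2 HeLa. FBP, the amino-acid mix, or both were added at cellular concentrations. Activity without regulators was set to 100%. Three independent experiments in triplicate.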

Sequence of cell lysate PK (A549) (P14618 2-531): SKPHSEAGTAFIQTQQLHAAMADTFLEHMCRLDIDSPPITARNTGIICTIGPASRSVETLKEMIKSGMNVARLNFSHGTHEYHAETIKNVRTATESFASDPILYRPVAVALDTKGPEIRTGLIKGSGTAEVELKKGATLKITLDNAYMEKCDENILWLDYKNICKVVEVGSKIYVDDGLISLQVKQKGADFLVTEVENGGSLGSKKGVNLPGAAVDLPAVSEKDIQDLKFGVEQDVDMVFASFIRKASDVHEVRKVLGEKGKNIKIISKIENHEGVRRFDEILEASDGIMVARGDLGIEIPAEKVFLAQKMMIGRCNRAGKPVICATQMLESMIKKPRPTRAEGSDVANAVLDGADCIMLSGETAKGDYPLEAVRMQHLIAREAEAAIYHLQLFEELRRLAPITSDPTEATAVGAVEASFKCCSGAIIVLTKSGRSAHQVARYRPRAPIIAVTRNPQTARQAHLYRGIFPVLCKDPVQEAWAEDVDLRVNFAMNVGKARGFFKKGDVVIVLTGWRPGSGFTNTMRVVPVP
Sequence of cell lysate PK (HeLa) (P14618 2-531): as above
Sequence of cell lysate PK (RKO) (P14618 2-531): as above
Sequence of cell lysate PK (MGC80-3) (P14618 2-531): as above
Sequence of cell lysate PK (SK-HEP-1) (P14618 2-531): as above

SMILES: N[C@@H](CS)C(=O)O [cysteine]
Kd (PKM2 [1]): 5.5 µM

SMILES: NC(=O)C[C@H](N)C(=O)O [asparagine]
Kd (PKM2 [1]): 11 ± 2 µM

SMILES: CC(C)[C@H](N)C(=O)O [Valine, valine]
Kd (PKM2 [1]): 757 ± 120 µM

SMILES: N[C@@H](Cc1ccccc1)C(=O)O [Phenylalanine, phenylalanine]
Kd (PKM2 [1]): 507 µM

SMILES: N[C@@H](CC(=O)O)C(=O)O [aspartate]
Kd (PKM2 [1]): 35 ± 7 µM

SMILES: Cn1c2cc([S+](C)[O-])sc2c2cnn(Cc3cccc(N)c3)c(=O)c21 (stereo not drawn) [TEPP-46]
effect on glycolytic rate ([4]; 1 μM TEPP-46): no significant effect

AC0: concentration of FBP that completely reverses the inhibition of PK by AIM (cell lysate PK (MGC80-3)): 349.6 ± 31.2 nM
ACMaxFBP (minimum concentration for maximal activation) (cell lysate PK (A549); Control (without AIM)): 279.0 ± 143.1 nM
EC50 (cell lysate PK (A549); read-out: AC50FBP, with AIM): 0.682 ± 0.126 µM
ACMaxFBP (minimum concentration for maximal activation) (cell lysate PK (A549); with AIM): 1258.9 ± 245.4 nM
ACMaxFBP (minimum concentration for maximal activation) (cell lysate PK (HeLa); Control (without AIM)): 216.4 ± 52.8 nM
AC0: concentration of FBP that completely reverses the inhibition of PK by AIM (cell lysate PK (HeLa); with AIM): 585.2 ± 99.0 nM
ACMaxFBP (minimum concentration for maximal activation) (cell lysate PK (HeLa); with AIM): 2293.7 ± 503.7 nM
EC50 (cell lysate PK (RKO); read-out: AC50FBP, Control (without AIM)): 0.0672 ± 0.0324 µM
EC50 (cell lysate PK (RKO); read-out: AC50FBP, with AIM): 1.07 ± 0.394 µM
EC50 [5]: 0.0289 ± 0.021 µM
SMILES: O=C(COP(=O)(O)O)[C@@H](O)[C@H](O)[C@H](O)COP(=O)(O)O [FBP]
Kd (PKM2 [1]): 0.174 µM
reversal of the inhibition of PK by AIM (cell lysate PK): completely reversed the inhibition

SMILES: N[C@@H](CO)C(=O)O [Serine, serine]
effect on glycolysis (rate, intermediate concentrations, ΔGs) ([2]; 5 mM serine): did not observe serine exert any significant effect on glycolysis
Kd (PKM2 [1]): 191 µM
glucose consumption and lactate generation with or without serine treatment ([4]; 5 mM serine 5 h): comparable
reversal of the inhibition of PK by AIM (cell lysate PK): did not significantly reverse the inhibition

Reference: publication PMC11402776 (The Journal of Biological Chemistry, 2024)
